Experimental data as given in ChEMBL document CHEMBL1629447, “Antitumor agents 286. Design, synthesis, and structure-activity relationships of 3'R,4'R-disubstituted-2',2'-dimethyldihydropyrano[2,3-f]chromone (DSP) analogues as potent chemosensitizers to overcome multidrug resistance” (2010).
≈ marks a conversion by molar mass, not a printed value. Calls of active or inactive are those of the source. The rule behind the calls is not given here.

Legend:
KBVIN [1] = test: Inhibition of Pgp-mediated multidrug resistance in human KBVIN cells assessed as chemosensitization activity measured by increase in vincristine-induced cytotoxicity at 1 ug/mL by SRB assay relative to untreated control; format: cell-based
[2] = Cytotoxicity in human KBVIN cells by SRB assay; format: functional
Method in brief: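 Cellular protein read by sulforhodamine B staining, absorbance 562 nm. GI50 is the concentration giving 50% lower absorbance than untreated cells, taken from replicate dose-response curves.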

KBVIN [3] = test: Inhibition of Pgp in human KBVIN cells assessed as facilitation of in calcein-AM accumulation by […]; format: cell-based
Method in brief: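 KB-Vin (MDR) cells, 10,000 per well, adhered one day in medium with 5% FBS. Pre-exposed to test compound at several concentrations for 30 min at 37 °C, then given fresh medium with 1 μM calcein-AM plus compound for 30 min at 37 °C. Washed with cold PBS in low light, lysed in 20 mM Tris-HCl, fluorescence read Ex 494/Em 517 nm. Verapamil as inhibitor control; two or more independent experiments.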

SMILES	fold change (FC) (KBVIN [1])	GI50 [2]	inhibition (KBVIN [3])
CCc1cc(=O)c2ccc3c(c2o1)[C@@H](OC(=O)c1ccccc1OC)[C@@H](OC(=O)c1ccccc1OC)C(C)(C)O3	28.1	> 31.5 µg/mL	
CCc1cc(=O)c2ccc3c(c2o1)[C@@H](OC(=O)N1CCCCC1)[C@@H](OC(=O)N1CCCCC1)C(C)(C)O3	22.2	> 20 µg/mL	
CCc1cc(=O)c2ccc3c(c2o1)[C@@H](OC(=O)/C=C/c1ccc(OC)cc1)[C@@H](OC(=O)/C=C/c1ccc(OC)cc1)C(C)(C)O3	287	> 36.4 µg/mL	
CCc1cc(=O)c2ccc3c(c2o1)[C@@H](OC(=O)C1CCCCC1)[C@@H](OC(=O)C1CCCCC1)C(C)(C)O3	< 12.2	> 20 µg/mL	
CCc1cc(=O)c2ccc3c(c2o1)[C@@H](OC(=O)CCc1ccccc1)[C@@H](OC(=O)CCc1ccccc1)C(C)(C)O3	106	10.1 µg/mL (≈ 18.2 µM)	
CCc1cc(=O)c2ccc3c(c2o1)[C@@H](OC(=O)/C=C/c1ccccc1)[C@@H](OC(=O)/C=C/c1ccccc1)C(C)(C)O3	222	9.44 µg/mL (≈ 17.1 µM)	
CCc1cc(=O)c2ccc3c(c2o1)[C@@H](OC(=O)N1CCCC1)[C@@H](OC(=O)N1CCCC1)C(C)(C)O3	24.9	> 20 µg/mL	
CCc1cc(=O)c2ccc3c(c2o1)[C@@H](OC(=O)c1cccc(OC)c1)[C@@H](OC(=O)c1cccc(OC)c1)C(C)(C)O3	27.1	> 35.8 µg/mL	
CCc1ccc(C(=O)O[C@@H]2c3c(ccc4c(=O)cc(CC)oc34)OC(C)(C)[C@@H]2OC(=O)c2ccc(CC)cc2)cc1	20.3	> 13.6 µg/mL	
CCc1cc(=O)c2ccc3c(c2o1)[C@@H](OC(=O)c1ccccc1C(F)(F)F)[C@@H](OC(=O)c1ccccc1C(F)(F)F)C(C)(C)O3	< 12.2	> 31.5 µg/mL	
CCc1cc(=O)c2ccc3c(c2o1)[C@@H](OCc1ccccc1)[C@@H](OCc1ccccc1)C(C)(C)O3	40.7	> 15.7 µg/mL	
CCc1cc(=O)c2ccc3c(c2o1)[C@@H](OC(=O)c1ccc(C(F)(F)F)cc1)[C@@H](OC(=O)c1ccc(C(F)(F)F)cc1)C(C)(C)O3	16.3	> 31.5 µg/mL	
CCc1cc(=O)c2ccc3c(c2o1)[C@@H](OC(=O)c1ccc(C#N)cc1)[C@@H](OC(=O)c1ccc(C#N)cc1)C(C)(C)O3	188	> 5.5 µg/mL	Active
CCc1cc(=O)c2ccc3c(c2o1)[C@@H](OC(=O)Cc1ccccc1)[C@@H](OC(=O)Cc1ccccc1)C(C)(C)O3	81.3	8.33 µg/mL (≈ 15.8 µM)	
CCc1cc(=O)c2ccc3c(c2o1)[C@@H](OC(=O)c1cccc(C#N)c1)[C@@H](OC(=O)c1cccc(C#N)c1)C(C)(C)O3	160	> 2.5 µg/mL	
COc1ccc(CCN(C)CCCC(C#N)(c2ccc(OC)c(OC)c2)C(C)C)cc1OC (configuration not stated) [VERAPAMIL]	141	> 31.5 µg/mL	
CCc1cc(=O)c2ccc3c(c2o1)[C@@H](OC(=O)N(C)C)[C@@H](OC(=O)N(C)C)C(C)(C)O3	< 12.2	> 20 µg/mL	
CCc1cc(=O)c2ccc3c(c2o1)[C@@H](OC(=O)c1ccc(OC)cc1)[C@@H](OC(=O)c1ccc(OC)cc1)C(C)(C)O3	257	9 µg/mL (≈ 16.1 µM)	Active
CCc1cc(=O)c2ccc3c(c2o1)[C@@H](OC(=O)c1cccc(C(F)(F)F)c1)[C@@H](OC(=O)c1cccc(C(F)(F)F)c1)C(C)(C)O3	< 12.2	> 31.5 µg/mL	
CCCCN(CCCC)C(=O)O[C@@H]1c2c(ccc3c(=O)cc(CC)oc23)OC(C)(C)[C@@H]1OC(=O)N(CCCC)CCCC	< 12.2	> 20 µg/mL	
CCc1cc(=O)c2ccc3c(c2o1)[C@@H](OC(=O)c1ccccc1)[C@@H](OC(=O)c1ccccc1)C(C)(C)O3	< 12.2	8.79 µg/mL (≈ 17.6 µM)	
CCc1cc(=O)c2ccc3c(c2o1)[C@@H](OC(=O)c1ccc([N+](=O)[O-])cc1)[C@@H](OC(=O)c1ccc([N+](=O)[O-])cc1)C(C)(C)O3	203	> 34 µg/mL	
CCc1cc(=O)c2ccc3c(c2o1)[C@@H](OC(=O)N(CC)CC)[C@@H](OC(=O)N(CC)CC)C(C)(C)O3	116	> 20 µg/mL	
CCc1cc(=O)c2ccc3c(c2o1)[C@@H](OC(=O)Cc1ccc(OC)cc1)[C@@H](OC(=O)Cc1ccc(OC)cc1)C(C)(C)O3	34.4	13.3 µg/mL (≈ 22.7 µM)	
CCc1cc(=O)c2ccc3c(c2o1)[C@@H](OC(=O)c1ccc(C)cc1)[C@@H](OC(=O)c1ccc(C)cc1)C(C)(C)O3	349	20.6 µg/mL (≈ 39.1 µM)	
